From the RNAGym collection of RNA variant scans (doi:10.1126/science.aae0568)
This sample holds only a part of the variants without activity.

B1: tRNA (parent)
chain: GUUCCGUUGGCGUAAUGGUAACGCGUCUCCCUCCUAAGGAGAAGACUGCGGGUUCGAGUCCCGUACGGAACG

Variants of: B1
Assay: yeast fitness relative to wild type (ratio to wild type); higher = fitter; tRNA-Arg(CCU), competitive growth, 37 C, YPD
Method in brief: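 Start and end populations of a pooled competition were compared by 100-nucleotide paired-end sequencing of gene amplicons. The Saccharomyces cerevisiae strains carried tRNA-Arg(CCU) gene variants at the native genomic locus, synthesised with a 3% per-site mutation rate at 69 sites, and competed in YPD at 37°C for 24 hours in six parallel replicates. Darwinian fitness relative to wild type was based on the change in genotype frequencies. Genotypes required ≥ 100 starting reads, and estimates < 0.5 were set to 0.5.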

Row | Variant | yeast fitness
1 | GUUCCGUUGGCGUAAUGGUAACGCGUCUACCUCCUAAGGAGAAGACUGCGGGUUCGAGUCCCGUACCGAACG [C29A G67C] | 0.646
2 | GUUCCGUUGGCGUAAUGGUAACGCGUCUACCUCCUAAGGAGAAGACUGCGGGUUCGAGUCCCGUACAGAACG [C29A G67A] | 0.605
3 | GUUCCGUUGGCGUAAUGGUAACGCGUCUACCUCCAAAGGAGAAGACUGCGGGUUCAAGUCCCAUACGGAACG [C29A U35A G56A G63A] | 0.525
4 | GUUCCGUUGGCGUAAUGGUAACGCGUCUACCUCCUAAGGAGAAGACUGCGGGUUCGAGUCCCGUAAGCAACG [C29A C66A G68C] | ≤ 0.5
5 | GUUCCGUUGGCGUAAUGGUAACGCGUCUACCUCCUAAGGAGAAGACUGCGGGUUCGAGUCCCGUACGGAUCG [C29A A70U] | 0.891
6 | GUUCCGUUGGCGUAAUGGUAACGCGUCUACCUCCUAAGGAGAAGACUGCGGGUUCGAGUCCCGUACGGACCG [C29A A70C] | 0.635
7 | GUUCCGUUGGCGUAAUGGUAACGCGUCUACCACCUAAGGAGAAGACUGCGGGUUCGAGUCCCGUCCGGAACG [C29A U32A A65C] | ≤ 0.5
8 | GUUCCGUUGGCGUAAUGGUAACGCGUCUACCUCCAAAGGAGAAGACUGCGGGUUCGAGUCCCGUACGGAACG [C29A U35A] | 0.672
9 | GUUCCGUUGGCGUAAUGGUAACGCGUCUACCUCCGAAGGAGAAGACUGCGGGUUCGAGUCCCGUACGGAACG [C29A U35G] | ≤ 0.5
10 | GUUCCGUUGGCGUAAUGGUAACGCGUCUACCUCCUAAGGAGUAGACUGCGGGUUCGAGUCCCGCACGGCACG [C29A A42U U64C A69C] | ≤ 0.5
11 | GUUCCGUUGGCGUAAUGGUAACGCGUCUACCUGCCAAGGAGAAGACUGUGGGUUCGCGUACCGUACGGAACG [C29A C33G U35C C49U A57C C60A] | 0.644
12 | GUUCCGUUGGCGUAAUGGUAACGCGUCUACCUCCUAAGGAGAAGACUGUGGGUUCGAGUCCCGUACGGAACG [C29A C49U] | 0.627
13 | GUUCCGUUGGCGUAAUGGUAACGCGUCUAUCUCCUAAGGAGAAGACUACAGGUUCGAGUACCGUACGGAACG [C29A C30U G48A G50A C60A] | ≤ 0.5
14 | GUUCCGUUGGCGUAAUGGUAACGCGUCUACAUCCUAAGGUGAAGACUGUGGGUUCGAGUCCCGUACGGAACG [C29A C31A A40U C49U] | ≤ 0.5
15 | GUUCCGUUGGCGUAAUGGUAACGCGUCUACCUCCUAUGGAGAAGACUGCGGGUUCGAGUCCCGUUCGGAACG [C29A A37U A65U] | ≤ 0.5
16 | GUUCCGUUGGCGUAAUGGUAACGCGUCUACCUCCUAAGGUGAAGCAUGAGGGUUCGGGUCCCGUACGGAACG [C29A A40U A45C C46A C49A A57G] | ≤ 0.5
17 | GUUCCGUUGGCGUAAUGGUAACGCGUCUACCUCCUAAGGCGAAGACUGCGGGUUCGAGUCCCGUACGGAACG [C29A A40C] | 0.741
18 | GUUCCGUUGGCGUAAUGGUAACGCGUCUACCUCCUAAGGUGAAGACUGCGGGUUCGAGUCCCGUACGGAACG [C29A A40U] | 0.684
19 | GUUCCGUUGGCGUAAUGGUAACGCGUCUAACUCCUAAGGAGAAGACUGCGGGUUCGAGUCCCGUACUGAACG [C29A C30A G67U] | 0.667

Row | Variant | yeast fitness
20 | GUUCCGUUGGCGUAAUGGUAACGCGUCUACCUCCAAAGGAGAAGACUGCGGGUUCAAGUCCCGUACGGAACG [C29A U35A G56A] | 0.741
21 | GUUCCGUUGGCGUAAUGGUAACGCGUCUACCUCCUAAGGAGAAGACUGCGGGUUCGAGUCCCGUUCAGAACG [C29A A65U G67A] | 0.5
22 | GUUCCGUUGGCGUAAUGGUAACGCGUCUACCUCCUAAGGAGAAGACUGCGGGUUUGAGUCCCGUACGGUACG [C29A C55U A69U] | ≤ 0.5
23 | GUUCCGUUGGCGUAAUGGUAACGCGUCUACCUCCUAAGGAGAAGACUGCGGGUUCGAGUCCCGUAUGGAACG [C29A C66U] | 0.627
24 | GUUCCGUUGGCGUAAUGGUAACGCGUCUACCUCCUAAGGAGAAGCGUGCGGGUUCGAGUCCCGUACGCAACG [C29A A45C C46G G68C] | ≤ 0.5
25 | GUUCCGUUGGCGUAAUGGUAACGCGUCUACGUCCUAAGGAGAAGACUGAGGGUUGGAGUCCCGUACGGAACG [C29A C31G C49A C55G] | 0.549
26 | GUUCCGUUGGCGUAAUGGUAACGCGUCUACCUCCUAAGGAGACGACUGCGGGUUCGAGUCCCGUACGGAACG [C29A A43C] | 0.748
27 | GUUCCGUUGGCGUAAUGGUAACGCGUCUACCUCCUAAGGAGAAGACUGCGGGUUUGAGUCCCCUACGGAACG [C29A C55U G63C] | ≤ 0.5
28 | GUUCCGUUGGCGUAAUGGUAACGCGUCUACCUCCUAAGGAGAAGCCUCGGGGUUCGAGUCCCGUACGGAACG [C29A A45C G48C C49G] | ≤ 0.5
29 | GUUCCGUUGGCGUAAUGGUAACGCGUCUACCUCCCAAGGAGAAGUCUGCGGGUUCGAGUGCCCUACGGAACG [C29A U35C A45U C60G G63C] | 0.538
30 | GUUCCGUUGGCGUAAUGGUAACGCGUCUACCUCCUAAGGAGAAGACUGCGGGUUUGAGUCCCCCACGGAACG [C29A C55U G63C U64C] | ≤ 0.5
31 | GUUCCGUUGGCGUAAUGGUAACGCGUCUACCUGCUAAGGAGAAGCCUGCGGGUUCGAGUCCCGUACGGAACG [C29A C33G A45C] | 0.543
32 | GUUCCGUUGGCGUAAUGGUAACGCGUCUACCUCCUAAGAAGAAGACUGAGGGUUCGAGUCCCGUAGGGAACG [C29A G39A C49A C66G] | ≤ 0.5
33 | GUUCCGUUGGCGUAAUGGUAACGCGUCUACCUCCUAUCGCGACGAUUGCGGGUUCGAGUCCCGUACGGAACG [C29A A37U G38C A40C A43C C46U] | 0.599
34 | GUUCCGUUGGCGUAAUGGUAACGCGUCUACCUCGUAAGGAGCAGACUGGGGGUUCGAGUCCCGUACGAAACG [C29A C34G A42C C49G G68A] | ≤ 0.5
35 | GUUCCGUUGGCGUAAUGGUAACGCGUCUACCUCCUAAGGAGAAGACUGCGGGUUCGACUCCCGUACAGAACG [C29A G58C G67A] | 0.589
36 | GUUCCGUUGGCGUAAUGGUAACGCGUCUAUCUCCUAAGGAGAAGACUGCGGGUUCGAGUCCCGUACGGAACG [C29A C30U] | 0.689
37 | GUUCCGUUGGCGUAAUGGUAACGCGUCUACCUCCUAAGGAGAAGACUGCGGGUUCGCGACCCGUACGGAACG [C29A A57C U59A] | 0.55
